Data as given in ChEMBL document CHEMBL2321845, “Discovery of 4-Aryl-2-benzoyl-imidazoles as tubulin polymerization inhibitor with potent antiproliferative properties” (J Med Chem, 2013).

Columns and labels:
[1] = test system: A-375; test: Cytotoxicity against human A375 cells assessed as growth inhibition after 48 hrs by SRB assay; type: functional, cell-based; conditions: A-375, 48 h
Summary of the method: (§1)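 Melanoma cells from ATCC, grown in DMEM with 10% FBS at 37°C under 5% CO2. Seeded at 1000–5000 cells/well according to growth rate and exposed to a range of compound concentrations for 48 h, in three to five replicates. Cells were fixed with 10% TCA, stained with 0.4% SRB and read at 540 nm.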

[2] = Cytotoxicity against human MDA-MB-435/LCC6MDR1 cells assessed as growth inhibition after 48 hrs by SRB assay; type: functional, cell-based, MDA-MB-435/LCC6 MDR1; conditions: Homo sapiens, MDA-MB-435/LCC6 MDR1, 48 h
[3] = test system: PPC-1; test: Cytotoxicity against human PPC1 cells assessed as growth inhibition after 96 hrs by SRB assay; type: functional, cell-based; conditions: PPC-1, 96 h
Summary of the method: (§2)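 Plated at 1000–5000 cells/well depending on growth rate and treated with graded compound concentrations for 96 h, three to five replicates. Cell number was measured by SRB: 10% TCA fixation, 0.4% SRB staining, absorbance at 540 nm. IC50 relative to untreated control came from a nonlinear regression fit.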

[4] = test system: MDA-MB-435; test: Cytotoxicity against human MDA-MB-435 cells assessed as growth inhibition after 48 hrs by SRB assay; type: functional, cell-based; conditions: MDA-MB-435, 48 h
[5] = Cytotoxicity against human WM164 cells assessed as growth inhibition after 48 hrs by SRB assay; type: functional, cell-based; conditions: WM164, 48 h
Summary of the method: as §1, with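 “nm. IC50 (50% growth inhibition versus untreated control) was taken from nonlinear regression of % survival against concentration.” for “nm.”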

[6] = test system: DU-145; test: Cytotoxicity against human DU145 cells assessed as growth inhibition after 96 hrs by SRB assay; type: functional, cell-based; conditions: Homo sapiens, DU-145, 96 h
[7] = test system: LNCaP; test: Cytotoxicity against human LNCAP cells assessed as growth inhibition after 96 hrs by SRB assay; type: functional, cell-based; summary of the method: as §2
[8] = test system: PC-3; test: Cytotoxicity against human PC3 cells assessed as growth inhibition after 96 hrs by SRB assay; type: functional, cell-based; conditions: PC-3, 96 h; summary of the method: as §2
[9] = test system: PC-3; test: Cell cycle arrest in human PC3 cells assessed as accumulation at G2/M phase after 24 hrs by propidium iodide staining based FACS analysis (reference value: 18%); type: functional

## COc1cc(Cc2nc(-c3ccccc3)c(C)[nH]2)cc(OC)c1OC
[1]
  IC50: > 50 µM

## O=C(c1ccc(Cl)cc1)c1nc(-c2ccc(Cl)cc2)c[nH]1
[1]
  IC50: 35.7 µM
[2]
  IC50: > 50 µM
[3]
  IC50: > 50 µM
[4]
  IC50: > 50 µM
[5]
  IC50: > 50 µM
[6]
  IC50: > 50 µM
[7]
  IC50: > 50 µM
[8]
  IC50: > 50 µM

## COc1cc(C(=O)c2nc(-c3ccc(F)cc3)c[nH]2)cc(OC)c1OC
[1]
  IC50: 0.197 µM
[2]
  IC50: 0.263 µM
[3]
  IC50: 0.134 µM
[4]
  IC50: 0.32 µM
[5]
  IC50: 0.298 µM
[6]
  IC50: 0.353 µM
[7]
  IC50: 0.114 µM
[8]
  IC50: 0.196 µM

## COc1cc(C(=O)c2nc(-c3ccc(N(C)C)cc3)c[nH]2)cc(OC)c1OC
[1]
  IC50: 0.141 µM
[2]
  IC50: 0.162 µM
[3]
  IC50: 0.12 µM
[4]
  IC50: 0.2 µM
[5]
  IC50: 0.129 µM
[6]
  IC50: 0.263 µM
[7]
  IC50: 0.096 µM
[8]
  IC50: 0.118 µM

## CCCc1[nH]c(Cc2cc(OC)c(OC)c(OC)c2)nc1-c1ccccc1
[2]
  IC50: 15.9 µM
[4]
  IC50: 10.9 µM

## CCc1[nH]c(C(=O)c2cc(OC)c(OC)c(OC)c2)nc1-c1ccccc1
[1]
  IC50: 2.15 µM
[2]
  IC50: 5.11 µM
[3]
  IC50: 2.08 µM
[4]
  IC50: 8.79 µM
[5]
  IC50: 5.51 µM
[6]
  IC50: 5.08 µM
[7]
  IC50: 2.03 µM
[8]
  IC50: 3.65 µM

## COc1cc(C(=O)c2nc(-c3ccccc3)cn2C2CCCC2)cc(OC)c1OC
[1]
  IC50: 0.135 µM
[2]
  IC50: 0.161 µM
[3]
  IC50: 0.063 µM
[4]
  IC50: 0.134 µM
[5]
  IC50: 0.056 µM
[6]
  IC50: 0.167 µM
[7]
  IC50: 0.051 µM
[8]
  IC50: 0.056 µM

## COc1cc(C(=O)c2nc(-c3ccc(O)cc3)c[nH]2)cc(OC)c1OC
[1]
  IC50: 0.487 µM
[2]
  IC50: 0.455 µM
[3]
  IC50: 0.122 µM
[4]
  IC50: 0.669 µM
[5]
  IC50: 0.549 µM
[6]
  IC50: 0.518 µM
[7]
  IC50: 0.219 µM
[8]
  IC50: 0.155 µM

## O=C(c1ccccc1)c1nc(-c2ccccc2)c[nH]1
[1]
  IC50: > 50 µM
[2]
  IC50: > 50 µM
[3]
  IC50: > 50 µM
[4]
  IC50: > 50 µM
[5]
  IC50: > 50 µM
[6]
  IC50: > 50 µM
[7]
  IC50: > 50 µM
[8]
  IC50: > 50 µM

## COc1cc(C(=O)c2nc(-c3ccc(Cl)cc3)c[nH]2)cc(OC)c1OC
[1]
  IC50: 0.051 µM
[2]
  IC50: 0.075 µM
[3]
  IC50: 0.051 µM
[4]
  IC50: 0.106 µM
[5]
  IC50: 0.063 µM
[6]
  IC50: 0.125 µM
[7]
  IC50: 0.022 µM
[8]
  IC50: 0.064 µM

## COc1cc(C(=O)c2nc(-c3ccccc3)cn2C(C)C)cc(OC)c1OC
[1]
  IC50: 0.038 µM
[2]
  IC50: 0.044 µM
[3]
  IC50: 0.015 µM
[4]
  IC50: 0.018 µM
[5]
  IC50: 0.023 µM
[6]
  IC50: 0.114 µM
[7]
  IC50: 0.062 µM
[8]
  IC50: 0.053 µM

## COc1cc(C(=O)c2nc(-c3ccccc3)c(C)[nH]2)cc(OC)c1OC
[1]
  IC50: 1.3 µM
[2]
  IC50: 1.59 µM
[3]
  IC50: 0.86 µM
[4]
  IC50: 1.63 µM
[5]
  IC50: 1.9 µM
[6]
  IC50: 2 µM
[7]
  IC50: 0.938 µM
[8]
  IC50: 1.62 µM

## CCCn1cc(-c2ccccc2)nc1C(=O)c1cc(OC)c(OC)c(OC)c1
[1]
  IC50: 0.042 µM
[2]
  IC50: 0.044 µM
[3]
  IC50: 0.01 µM
[4]
  IC50: 0.037 µM
[5]
  IC50: 0.014 µM
[6]
  IC50: 0.072 µM
[7]
  IC50: 0.049 µM
[8]
  IC50: 0.026 µM

## COc1cc(-c2c[nH]c(C(=O)c3ccc(O)cc3)n2)cc(OC)c1OC
[1]
  IC50: > 50 µM
[2]
  IC50: > 50 µM
[4]
  IC50: > 50 µM
[5]
  IC50: > 50 µM

## COc1ccc(-c2c[nH]c(C(=O)c3cc(OC)c(OC)c(OC)c3)n2)cc1
[1]
  IC50: 0.033 µM
[2]
  IC50: 0.059 µM
[3]
  IC50: 0.054 µM
[4]
  IC50: 0.055 µM
[5]
  IC50: 0.041 µM
[6]
  IC50: 0.21 µM
[8]
  IC50: 0.061 µM

## O=C(c1ccc(O)cc1)c1nc(-c2ccc(O)cc2)c[nH]1
[1]
  IC50: 38.8 µM
[2]
  IC50: 21.4 µM
[4]
  IC50: 48 µM
[5]
  IC50: 48.2 µM

## COc1ccc(C(=O)c2nc(-c3cc(OC)c(OC)c(OC)c3)c[nH]2)cc1
[1]
  IC50: 35.4 µM
[2]
  IC50: 11.4 µM
[3]
  IC50: 5.69 µM
[4]
  IC50: 11 µM
[5]
  IC50: 36 µM
[6]
  IC50: > 50 µM
[7]
  IC50: 0.708 µM
[8]
  IC50: 10.4 µM

## CCc1ccc(-c2nc(C(=O)c3cc(OC)c(OC)c(OC)c3)c[nH]2)cc1
[1]
  IC50: 0.014 µM
[2]
  IC50: 0.027 µM
[3]
  IC50: 0.015 µM
[4]
  IC50: 0.025 µM
[6]
  IC50: 0.025 µM
[8]
  IC50: 0.013 µM
[9]
  Activity: Dose-dependent effect
[9]; record 2
  Activity: <=70%

## COc1cc(C(=O)c2c[nH]c(-c3ccc(C(C)C)cc3)n2)cc(OC)c1OC
[2]
  IC50: 0.25 µM
[3]
  IC50: 0.173 µM
[4]
  IC50: 0.312 µM
[6]
  IC50: 0.482 µM
[7]
  IC50: 0.171 µM
[8]
  IC50: 0.136 µM
